In ChEMBL document CHEMBL6134769, “Discovery of N-substituted-2-oxoindolin benzoylhydrazines as c-MET/SMO modulators in EGFRi-resistant non-small cell lung cancer” (RSC Med Chem, 2025):
Activity calls are given as the source filed them. The calls are words filed in the database; no cut-off is given here.

Columns and labels:
[1] = target: Insulin-like growth factor 1 receptor (Homo sapiens) (UniProt P08069); assay: Inhibition of human N-terminal GST-fused IGF1R cytoplasmic domain (959 to 1367 (end)residues) expressed in baculovirus expression system at 20 uM measured after 1 hr in presence of peptide substrate and ATP by off-chip mobility shift assay relative to control
How it was run: (§1)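 Off-chip mobility shift assay. Product and substrate peptides were separated; activity was taken as P/(P+S). Complete reaction was set as 0% inhibition and enzyme-free background as 100%. Run in triplicate, mean ± SD.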

[2] = target: Tyrosine-protein kinase SYK (Homo sapiens) (UniProt P43405); assay: Inhibition of human full-length N-terminal GST-fused SYK (1 to 635 (end)residues) expressed in baculovirus expression system at 20 uM measured after 1 hr in presence of peptide substrate and ATP by off-chip mobility shift assay relative to control; how it was run: as §1
[3] = target: Epidermal growth factor receptor (Homo sapiens) (UniProt P00533); assay: Inhibition of human N-terminal GST-fused EGFR cytoplasmic domain (669 to 1210 (end)residues) expressed in baculovirus expression system at 20 uM measured after 1 hr in presence of peptide substrate and ATP by off-chip mobility shift assay relative to control; how it was run: as §1
[4] = Antiproliferative activity against human PC9-OR cells assessed as reduction in cell viability measured after 72 hrs by MTS assay
[5] = target: High affinity nerve growth factor receptor (Homo sapiens) (UniProt P04629); assay: Inhibition of human N-terminal GST-fused TRKA cytoplasmic domain (436 to 790 (end)residues) expressed in baculovirus expression system at 20 uM measured after 1 hr in presence of peptide substrate and ATP by off-chip mobility shift assay relative to control; how it was run: as §1
Protein smoothened [6] = target: T1, Protein smoothened (Homo sapiens, UniProt Q99835); assay: Inhibition of SMO in human PC9-OR cells assessed as reduction in GLI1 expression at antiproliferative IC50 measured after 72 hrs by Western blot analysis; type: functional, cell-based
Protein smoothened [7] = target: T1, Protein smoothened; assay: Inhibition of SMO in human HCC827 Gefitinib-resistant (GR) cells assessed as reduction in GLI1 expression at antiproliferative IC50 measured after 72 hrs by Western blot analysis; type: functional, cell-based; conditions: HCC827 Gefitinib-resistant (GR) cell
[8] = target: T2, Tyrosine-protein kinase JAK3 (Homo sapiens) (UniProt P52333); assay: Inhibition of human N-terminal His-tagged JAK3 catalytic domain (795 to 1124 (end)residues) expressed in baculovirus expression system at 20 uM measured after 1 hr in presence of peptide substrate and ATP by off-chip mobility shift assay relative to control; how it was run: as §1
T2 sequence (whole entry): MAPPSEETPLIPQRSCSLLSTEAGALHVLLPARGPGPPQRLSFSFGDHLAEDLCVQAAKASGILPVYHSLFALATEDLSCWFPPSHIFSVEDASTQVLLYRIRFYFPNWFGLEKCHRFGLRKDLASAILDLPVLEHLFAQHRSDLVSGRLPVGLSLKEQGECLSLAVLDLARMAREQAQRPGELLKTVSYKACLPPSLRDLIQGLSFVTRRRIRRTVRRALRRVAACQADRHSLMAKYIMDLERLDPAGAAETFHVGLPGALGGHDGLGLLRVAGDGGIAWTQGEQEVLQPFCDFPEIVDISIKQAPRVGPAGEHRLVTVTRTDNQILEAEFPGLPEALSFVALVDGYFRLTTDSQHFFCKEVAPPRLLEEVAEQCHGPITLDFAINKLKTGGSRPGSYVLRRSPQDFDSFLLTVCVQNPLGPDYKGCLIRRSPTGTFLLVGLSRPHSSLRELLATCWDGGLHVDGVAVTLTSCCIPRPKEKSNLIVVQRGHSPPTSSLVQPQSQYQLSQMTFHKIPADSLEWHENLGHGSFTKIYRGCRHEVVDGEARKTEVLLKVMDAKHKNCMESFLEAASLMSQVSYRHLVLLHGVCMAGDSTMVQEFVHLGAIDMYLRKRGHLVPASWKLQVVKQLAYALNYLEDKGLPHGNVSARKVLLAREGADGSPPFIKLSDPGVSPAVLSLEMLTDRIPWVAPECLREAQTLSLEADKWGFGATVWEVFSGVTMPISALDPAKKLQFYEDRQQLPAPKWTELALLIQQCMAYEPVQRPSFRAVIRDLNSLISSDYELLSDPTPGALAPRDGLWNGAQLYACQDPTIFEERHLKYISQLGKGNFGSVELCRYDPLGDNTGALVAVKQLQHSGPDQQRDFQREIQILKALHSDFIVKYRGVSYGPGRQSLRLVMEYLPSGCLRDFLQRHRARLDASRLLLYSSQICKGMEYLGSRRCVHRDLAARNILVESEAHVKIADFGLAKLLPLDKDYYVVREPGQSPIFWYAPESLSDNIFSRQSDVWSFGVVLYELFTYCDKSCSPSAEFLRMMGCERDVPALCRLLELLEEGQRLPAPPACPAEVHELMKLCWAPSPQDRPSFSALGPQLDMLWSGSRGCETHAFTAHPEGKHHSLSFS

Protein smoothened [9] = target: T1, Protein smoothened; assay: Displacement of [3H]-cyclopamine from SMO receptor (unknown origin) expressed in HEK293T cell membranes measured after 4 hrs by liquid scintillation spectrometry.; parameters: species or system Cell membrane
How it was run: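 Incubation of 15 μg HEK293T-WT SMO membranes (Kd 20 nM, Bmax 6.2 pmol/mg) with 25 nM [3H]-cyclopamine and varied compound, 4 h at RT, in 50 mM HEPES, 5 mM MgCl2, 0.02% BSA. Nonspecific binding was taken with 25 μM compound plus vismodegib. Bound ligand was separated on PEI-soaked GF/C filters, washed with ice-cold PBS/0.01% Triton X-100, and counted by scintillation; IC50 converted to Ki by Cheng–Prusoff.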

Sequence of Insulin-like growth factor 1 receptor (Homo sapiens) (P08069 31-736 limits assumed): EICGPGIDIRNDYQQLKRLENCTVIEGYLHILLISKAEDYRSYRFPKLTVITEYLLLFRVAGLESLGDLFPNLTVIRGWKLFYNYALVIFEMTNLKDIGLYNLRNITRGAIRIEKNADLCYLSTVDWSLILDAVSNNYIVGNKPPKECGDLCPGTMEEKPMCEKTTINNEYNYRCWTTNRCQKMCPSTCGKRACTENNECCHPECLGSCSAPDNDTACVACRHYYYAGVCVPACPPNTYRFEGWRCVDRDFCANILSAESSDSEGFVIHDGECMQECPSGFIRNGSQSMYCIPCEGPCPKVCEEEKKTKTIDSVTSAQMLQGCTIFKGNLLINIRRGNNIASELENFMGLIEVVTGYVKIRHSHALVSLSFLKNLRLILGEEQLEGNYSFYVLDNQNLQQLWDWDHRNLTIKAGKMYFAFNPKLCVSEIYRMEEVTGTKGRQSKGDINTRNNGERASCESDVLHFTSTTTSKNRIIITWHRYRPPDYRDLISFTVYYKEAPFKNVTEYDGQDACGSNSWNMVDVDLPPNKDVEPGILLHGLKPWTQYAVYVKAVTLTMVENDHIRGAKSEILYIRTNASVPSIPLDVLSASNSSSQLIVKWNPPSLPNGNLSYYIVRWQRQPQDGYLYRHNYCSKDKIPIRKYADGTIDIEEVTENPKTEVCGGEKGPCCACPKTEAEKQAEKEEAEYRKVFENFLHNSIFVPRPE
Sequence of Insulin-like growth factor 1 receptor (Homo sapiens) (P08069 741-1367 limits assumed): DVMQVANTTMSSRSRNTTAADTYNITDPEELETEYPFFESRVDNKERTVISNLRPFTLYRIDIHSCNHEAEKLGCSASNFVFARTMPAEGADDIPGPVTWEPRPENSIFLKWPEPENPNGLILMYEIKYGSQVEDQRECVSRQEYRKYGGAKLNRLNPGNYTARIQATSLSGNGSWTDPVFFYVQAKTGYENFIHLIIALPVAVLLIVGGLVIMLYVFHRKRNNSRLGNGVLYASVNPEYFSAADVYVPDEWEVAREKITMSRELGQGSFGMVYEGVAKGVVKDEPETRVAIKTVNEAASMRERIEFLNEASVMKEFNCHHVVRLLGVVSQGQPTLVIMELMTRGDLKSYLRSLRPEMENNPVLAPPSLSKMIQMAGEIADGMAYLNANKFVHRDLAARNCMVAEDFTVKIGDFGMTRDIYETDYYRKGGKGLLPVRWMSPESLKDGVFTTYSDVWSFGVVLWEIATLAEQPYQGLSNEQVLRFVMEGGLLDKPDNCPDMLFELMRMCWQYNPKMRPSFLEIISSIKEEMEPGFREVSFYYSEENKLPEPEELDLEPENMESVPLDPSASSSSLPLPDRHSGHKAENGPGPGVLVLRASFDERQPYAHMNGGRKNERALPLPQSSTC
Sequence of High affinity nerve growth factor receptor (Homo sapiens) (P04629 33-796 limits assumed): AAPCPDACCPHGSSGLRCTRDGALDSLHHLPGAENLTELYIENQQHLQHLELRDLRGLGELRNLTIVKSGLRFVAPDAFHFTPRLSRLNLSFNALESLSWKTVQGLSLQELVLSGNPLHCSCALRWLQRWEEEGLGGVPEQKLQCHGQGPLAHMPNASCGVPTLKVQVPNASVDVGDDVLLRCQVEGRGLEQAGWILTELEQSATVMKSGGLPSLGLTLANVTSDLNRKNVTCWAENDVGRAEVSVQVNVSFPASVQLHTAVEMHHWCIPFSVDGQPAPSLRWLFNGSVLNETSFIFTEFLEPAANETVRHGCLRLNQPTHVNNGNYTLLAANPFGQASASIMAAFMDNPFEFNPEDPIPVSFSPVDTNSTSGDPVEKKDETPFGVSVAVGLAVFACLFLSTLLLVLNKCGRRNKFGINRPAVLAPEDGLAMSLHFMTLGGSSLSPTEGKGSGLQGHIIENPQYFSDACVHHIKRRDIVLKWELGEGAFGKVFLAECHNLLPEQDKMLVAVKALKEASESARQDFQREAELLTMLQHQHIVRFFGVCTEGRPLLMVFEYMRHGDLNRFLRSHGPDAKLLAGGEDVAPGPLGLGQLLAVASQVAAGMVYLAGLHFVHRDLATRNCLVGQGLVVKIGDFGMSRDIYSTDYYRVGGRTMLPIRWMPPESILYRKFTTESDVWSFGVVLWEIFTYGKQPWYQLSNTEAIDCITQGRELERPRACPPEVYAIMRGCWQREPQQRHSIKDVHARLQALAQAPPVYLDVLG
T1 sequence (Q99835 whole entry): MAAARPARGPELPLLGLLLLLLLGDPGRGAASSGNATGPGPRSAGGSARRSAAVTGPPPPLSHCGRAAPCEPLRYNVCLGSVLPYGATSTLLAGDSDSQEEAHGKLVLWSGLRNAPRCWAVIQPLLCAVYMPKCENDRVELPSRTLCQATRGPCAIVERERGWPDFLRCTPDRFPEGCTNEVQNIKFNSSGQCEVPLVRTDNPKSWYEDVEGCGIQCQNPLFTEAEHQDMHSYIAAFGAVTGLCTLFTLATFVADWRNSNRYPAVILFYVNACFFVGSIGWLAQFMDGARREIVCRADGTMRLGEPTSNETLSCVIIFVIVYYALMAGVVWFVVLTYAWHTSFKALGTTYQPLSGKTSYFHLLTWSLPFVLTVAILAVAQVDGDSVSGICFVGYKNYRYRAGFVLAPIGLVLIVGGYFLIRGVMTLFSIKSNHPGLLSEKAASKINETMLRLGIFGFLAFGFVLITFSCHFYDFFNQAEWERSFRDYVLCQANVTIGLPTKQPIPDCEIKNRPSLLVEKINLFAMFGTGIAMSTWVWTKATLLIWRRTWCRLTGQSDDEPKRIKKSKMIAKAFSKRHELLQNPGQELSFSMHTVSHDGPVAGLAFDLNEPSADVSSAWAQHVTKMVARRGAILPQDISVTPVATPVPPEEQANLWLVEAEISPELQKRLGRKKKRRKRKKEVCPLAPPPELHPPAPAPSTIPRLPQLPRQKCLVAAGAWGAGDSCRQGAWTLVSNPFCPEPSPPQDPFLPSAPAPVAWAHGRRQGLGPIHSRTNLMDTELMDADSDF
Sequence of Epidermal growth factor receptor (Homo sapiens) (P00533 whole entry, the tested form may be a part): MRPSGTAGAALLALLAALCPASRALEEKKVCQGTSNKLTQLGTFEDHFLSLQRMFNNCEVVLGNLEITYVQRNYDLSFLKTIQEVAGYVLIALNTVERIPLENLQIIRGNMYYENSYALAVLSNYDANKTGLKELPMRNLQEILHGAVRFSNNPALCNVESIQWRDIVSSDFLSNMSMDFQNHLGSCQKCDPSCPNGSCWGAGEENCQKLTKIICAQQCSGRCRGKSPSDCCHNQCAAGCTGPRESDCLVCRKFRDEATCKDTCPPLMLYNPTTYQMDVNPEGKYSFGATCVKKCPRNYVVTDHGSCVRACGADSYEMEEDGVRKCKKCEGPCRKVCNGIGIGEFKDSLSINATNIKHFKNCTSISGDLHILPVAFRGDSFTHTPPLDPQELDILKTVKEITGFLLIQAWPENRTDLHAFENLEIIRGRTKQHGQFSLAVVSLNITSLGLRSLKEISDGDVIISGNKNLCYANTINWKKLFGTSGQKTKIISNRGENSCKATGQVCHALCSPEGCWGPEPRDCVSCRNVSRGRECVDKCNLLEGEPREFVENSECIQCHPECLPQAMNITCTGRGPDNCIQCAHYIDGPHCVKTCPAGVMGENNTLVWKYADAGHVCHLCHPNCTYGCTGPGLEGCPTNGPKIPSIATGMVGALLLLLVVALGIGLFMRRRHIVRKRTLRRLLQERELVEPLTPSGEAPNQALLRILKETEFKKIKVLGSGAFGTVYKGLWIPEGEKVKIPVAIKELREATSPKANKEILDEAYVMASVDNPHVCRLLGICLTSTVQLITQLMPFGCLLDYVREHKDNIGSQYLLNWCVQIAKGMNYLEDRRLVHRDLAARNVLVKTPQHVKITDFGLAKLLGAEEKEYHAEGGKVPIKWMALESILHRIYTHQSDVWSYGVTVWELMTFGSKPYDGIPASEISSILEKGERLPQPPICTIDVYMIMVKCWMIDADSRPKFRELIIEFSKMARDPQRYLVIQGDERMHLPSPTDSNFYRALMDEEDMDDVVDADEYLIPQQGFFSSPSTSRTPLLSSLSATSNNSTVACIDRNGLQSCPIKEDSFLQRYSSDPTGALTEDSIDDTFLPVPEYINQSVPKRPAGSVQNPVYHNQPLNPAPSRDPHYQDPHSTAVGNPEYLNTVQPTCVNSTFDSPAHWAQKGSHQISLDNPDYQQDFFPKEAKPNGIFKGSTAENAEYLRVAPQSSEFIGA

| inhibition [1] [%] | inhibition [2] [%] | inhibition [3] [%] | inhibition [5] [%] | inhibition (Protein smoothened [6]) | GLI1 expression reduction (qualitative) (Protein smoothened [7]) | inhibition [8] [%] | Ki (Protein smoothened [9]) [nM] | SMILES | IC50 [4] [nM] |
| --- | --- | --- | --- | --- | --- | --- | --- | --- | --- |
| 55.3 | 49.4 | 72.9 | 66.9 | Active | Active | 76.6 | 28 | Cc1ccc(NC(=O)CN2C(=O)/C(=N\NC(=O)c3cc(Br)ccc3O)c3ccc(Cl)cc32)cc1 | 2270 |
| 54 | 54.1 | 70.9 | 64.3 | Active | Active | 72.4 | 11 | Cc1ccc(NC(=O)CN2C(=O)/C(=N\NC(=O)c3cc(Br)ccc3O)c3ccc(Br)cc32)cc1 | 2080 |
| 80.2 | 91.9 | 85.2 | 80 | Active | Active | 83.8 | 185 | Cc1ccc(NC(=O)CN2C(=O)/C(=N\NC(=O)c3cc(Br)ccc3O)c3ccccc32)cc1 | 9510 |
| 66 | 89.7 | 69.3 | 65.9 | Active | Active | 78.9 | 9 | O=C(CN1C(=O)/C(=N\NC(=O)c2cc(Br)ccc2O)c2c(Br)cccc21)Nc1ccc([N+](=O)[O-])cc1 | 4050 |
